Screening data from PubChem.
CHO-K1 Ca antag: M1 antagonist counterscreen hit in parental CHO-K1 cells; 360,000 tested, 0.6% active; ATP-induced calcium, Fluo-8 fluorescence; inhibition, % at 3 µM;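 active = inhibition above a per-plate cutoff, the plate's mean sample inhibition plus 3 SD, cut at about 24% in these data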;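 also: 0% = DMSO plus EC80 ATP and 100% = DMSO alone without ATP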
CHO parental Ca: counter-screen: ATP calcium response change in parental CHO cells; parental CHO-K1, ATP-induced calcium, Fluo-8 fluorescence; inhibition, % at 5.6 µM; 330,000 tested, 0.63% active; AID 463079;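 active = inhibition above that plate's mean sample inhibition plus 3 SD, cut at about 26% in these data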;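 also: 0% = ATP-challenged DMSO wells and 100% = DMSO wells without ATP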
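Assay system – parental CHO cells · Reagent – ATP stimulus · Detection – intracellular calcium via Fluo-8 no-wash fluorescent dye · Evaluation – percent inhibition of ATP-evoked calcium rise, normalized to controls · Controls – ATP wells versus no-ATP DMSO wells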
CHO-K1 Ca PAM: nonselective activator or artifact in parental CHO-K1 calcium assay | ATP EC20, Fluo-8 calcium fluorescence; 0% at ATP EC20, 100% at ATP max | activation, % at 3 µM | 360,000 tested, 0.02% active;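 active = activation above the run cutoff, the mean activation of all test compounds plus 3 SD, cut at about 40% in these data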;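 also: peak over basal fluorescence ratio in a 140 s read after ATP addition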
OX1R antag-1: OX1R (human) antagonism | AID 485270 | O43613 | 330,000 tested, 1.8% active | OX1R-expressing cells, FRET antagonist read-out | inhibition, % at 6.6 µM; in the data active = inhibition mostly above about 38%, no sharp cut-off; inactive = mostly below about 40%;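 also: 0% = agonist challenge alone and 100% = reference antagonist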
Target sequence (O43613 whole entry, looked up): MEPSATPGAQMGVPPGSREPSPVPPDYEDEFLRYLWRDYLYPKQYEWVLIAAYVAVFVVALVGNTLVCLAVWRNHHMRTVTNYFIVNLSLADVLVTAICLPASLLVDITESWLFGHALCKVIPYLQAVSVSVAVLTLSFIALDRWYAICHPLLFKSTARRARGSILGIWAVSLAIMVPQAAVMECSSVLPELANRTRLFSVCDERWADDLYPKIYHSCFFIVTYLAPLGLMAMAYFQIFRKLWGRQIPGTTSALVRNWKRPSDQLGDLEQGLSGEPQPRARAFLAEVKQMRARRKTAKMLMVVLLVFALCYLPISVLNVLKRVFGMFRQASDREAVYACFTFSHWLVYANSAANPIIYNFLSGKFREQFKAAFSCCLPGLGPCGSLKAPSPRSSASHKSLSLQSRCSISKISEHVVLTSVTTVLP
CHO-K1 Ca ag: nonselective activator or artifact in parental CHO-K1 cells | Fluo-8 calcium fluorescence; scaled to maximal ATP response, vehicle zero | activation, % at 3 µM | 360,000 tested, 0.48% active; in the data active = activation above about 15%;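 also: untransfected CHO-K1 host cells lacking M1 receptor as counterscreen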
OX1R antag-2: antagonists of human orexin 1 receptor; CHO/OX1R cells, Fluo-8 calcium fluorescence, orexin A; AID 434989; O43613; inhibition, % at 5 µM; 330,000 tested, 0.43% active;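 active = inhibition above its plate's threshold, mean inhibition of all tested compounds on the plate plus 3 SD, cut at about 37% in these data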;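 also: 0% = orexin A challenge wells and 100% = SB-334867-A antagonist wells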
OX1R HTRF confirm: confirmation of human orexin 1 receptor antagonists, HTRF format; shares compounds with OX1R antag-1; OX1R-expressing cells, HTRF antagonist assay; inhibition, % at 6.6 µM; 1,800 tested, 49% active; AID 492964; in the data active = inhibition above about 55%;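 also: CHO cells expressing OX1R stimulated with orexin A at about EC80; 0% = agonist challenge alone and 100% = reference antagonist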
CHO-K1 HTRF: counter-screen for OX1R antagonists: effect in parental CHO-K1 cells | shares compounds with OX1R antag-1 | HTRF counterscreen | inhibition, % at 6.6 µM | 1,800 tested, 48% active; in the data active = inhibition above about 17%;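 also: 0% = agonist challenge with vehicle and 100% = vehicle alone without agonist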
* marks the source's active call; other numbers are inactive results; · = no result given. This is a sample that favours compounds with a hit; in the whole collection about 2.9% have one here.

SMILES	CHO-K1 Ca antag	CHO parental Ca	CHO-K1 Ca PAM	OX1R antag-1	CHO-K1 Ca ag	OX1R antag-2	OX1R HTRF confirm	CHO-K1 HTRF
CC1(C)Cc2c(sc3nc(-c4ccccc4)n(N)c(=O)c23)CO1	2	-27	-9	6	0	7	·	·
Cc1ccc(CNC(=O)C(NS(=O)(=O)c2cccc3nsnc23)C(C)C)cc1 (stereo not drawn)	-6	-12	0	38	2	-18	·	·
O=C(CSc1cccc2cccc(Cl)c12)NC1=NCCS1	-15	-6	19	112*	2	2	35	9
CCOc1ccc(NS(=O)(=O)c2ccc(C(=O)NCC3(N4CCCCC4)CCCCC3)cc2)cc1	-8	7	19	2	7	20	·	·
O=C(NCCCN1CCOCC1)c1cc2cc(Br)ccc2oc1=O	-11	-20	23	124*	1	-18	42	41*
C=CCOc1ccc(Br)cc1CNC(C)(C)C	-11	-8	26	0	0	-22	·	·
O=C(CSc1cccc[n+]1[O-])Nc1c(Br)cc([N+](=O)[O-])cc1Br	3	-15	-12	118*	0	-3	40	54*
COc1ccc(NC2CCCN(C(=O)c3ccc4nc(C)c(C)nc4c3)C2)cc1OC (stereo not drawn)	16	-22	-15	8	0	-12	·	·
CCC(=O)N(C1=C(NC)C(=O)c2ccccc2C1=O)C(C)C	3	-11	-3	80*	0	-22	66*	64*
c1ccc(Nc2ncnc3sc4c(c23)CCC4)cc1	-13	-15	6	7	1	-21	·	·
Cc1ccc(C)c(NS(=O)(=O)c2cc(C(=O)NCC3CCCO3)ccc2C)c1 (stereo not drawn)	-5	-10	-2	6	1	-17	·	·
O=C(Cc1ccc(F)cc1)Nc1nc(-c2ccc(F)c(F)c2)cs1	7	·	4	·	4	·	·	·
COCCCNC(=O)CN1C(=O)/C(=C\c2ccc(C)cc2)Sc2ccccc21	3	-13	9	78*	4	15	38	-5
CS(=O)(=O)c1cccc(C(=O)N(CCc2ccccc2)Cc2cccs2)c1	-15	-10	12	13	4	-9	·	·
O=C(N/N=C/c1ccc([N+](=O)[O-])s1)c1ccccc1	-6	-11	12	107*	1	-4	36	52*
O=C(COc1ccccc1)Nc1nc2cc3c(cc2s1)OCCO3	6	5	-27	14	1	2	·	·
O=C1c2cccc3cc([N+](=O)[O-])cc(c23)C(=O)N1/N=C/c1ccc(O)cc1O	-3	-3	3	181*	1	-16	74*	108*
O=C(CNC(=O)c1ccccc1)c1ccccc1	-16	-11	12	85*	1	-18	15	-4
Cc1cccc2nc(-c3cccc(NC(=O)c4ccc(Cl)cc4)c3)cn12	16	-27	-13	84*	1	-18	79*	24*
O=C(CN1CCCC1)Nc1c2c(cc3c1CCC3)CCC2	-9	-12	18	10	0	-8	·	·
O=C(COc1ccc(S(=O)(=O)N2CCOCC2)cc1)NC1CCCCC1	6	7	2	-1	1	-7	·	·
CCOC(=O)c1cnc2c(C)cc(C)cc2c1NCCCN1CCOCC1	18	·	-15	·	0	·	·	·
O=C(CN1C(=O)NC2(CCCC2)C1=O)N1CCN(S(=O)(=O)c2cc(Cl)ccc2Cl)CC1	-15	-14	14	14	1	-24	·	·
CCN1CCN(C2=C(NS(=O)(=O)c3ccc(NC(C)=O)cc3)C(=O)c3ccccc3C2=O)CC1	-4	-18	-9	94*	1	-12	59*	104*
O=C(CN1CCc2ccccc21)Nc1ccc2c(c1)OCO2	-2	7	-4	14	0	1	·	·
SMILES	CHO-K1 Ca antag	CHO parental Ca	CHO-K1 Ca PAM	OX1R antag-1	CHO-K1 Ca ag	OX1R antag-2	OX1R HTRF confirm	CHO-K1 HTRF
O=C1c2ccc(-c3ccc4c(c3)C(=O)N(CCO)C4=O)cc2C(=O)N1CCO	-7	-5	12	174*	2	-9	66*	82*
CC(=O)Nc1ccc(NC(=O)C2CCCN2S(=O)(=O)c2cccc3nsnc23)cc1 (stereo not drawn)	2	5	5	80*	19*	-12	62*	36*
CC(=O)Nc1ccc(/C(C)=N/Nc2nc(N3CCOCC3)nc(N3CCOCC3)n2)cc1	19	-16	-13	22	0	-31	·	·
CCOC(=O)N1CCN(S(=O)(=O)c2cccc3nsnc23)CC1	-14	-20	10	82*	1	-27	33	39*
Cc1nnc(N/N=C\c2ccc(-c3cccc(C(=O)O)c3)o2)n1N	-17	1	26	115*	2	-1	48	33*
CCn1c(SCc2nc(-c3cccs3)no2)nnc1-c1c[nH]c2ccccc12	-5	-25	-2	81*	3	10	43	3
CC(=O)N(/N=C1\Sc2ccccc2C1=O)c1cccc(C)c1	-17	2	28	105*	3	9	19	12
COc1ccc(C(=O)NCCN2C(=O)S/C(=C\c3cccnc3)C2=O)c(OC)c1OC	18	-20	-9	82*	2	-14	58*	24*
CCN(CC)c1ccc(N=Nc2ncn[nH]2)cc1	-5	-1	-2	139*	0	-20	35	56*
Cc1c(Nc2nc3ccccc3nc2NS(=O)(=O)c2cccc(Cl)c2)c(=O)n(-c2ccccc2)n1C	0	-9	10	27	0	-32	·	·
Cc1ccc(S(=O)(=O)Nc2ccc3cn[nH]c3c2)c(C)c1	-2	-8	0	5	5	-18	·	·
COc1cc(C(c2c(C)[nH][nH]c2=O)c2c(C)[nH][nH]c2=O)cc([N+](=O)[O-])c1O	-8	-4	21	78*	0	-8	35	44*
O=C(O)CSc1ncnc2nc[nH]c12	-2	2	3	8	0	7	·	·
Cc1cnnc2ccc3c(no[n+]3[O-])c12	-7	-3	16	126*	1	-4	43	54*
CCOC(=O)c1oc2nc(CC(C)C)c3c(c2c1N)CCCC3	-12	-2	12	7	1	-31	·	·
O=S(=O)(c1cccc(F)c1)N1CCN(c2nc(-c3cccnc3)nc3ccccc23)CC1	-10	-17	9	19	2	-6	·	·
C=CCNC1=C(Cl)C(=O)c2ccccc2C1=O	-1	-11	7	140*	-1	-2	64*	94*
